The values below come from the array DNA melting data of Ke et al. (doi:10.1101/2024.01.08.574731).

Data set [1] can be described thus: melting temperature; fluorescence melt of hairpins on a sequencing array, two-state fit, raised by 9.35 °C to match UV melts. Conditions: sodium 0.088 M. An outline of the steps: (§1)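 Cy3 fluorescence of library hairpins on a sequenced MiSeq flow cell, with annealed Cy3 and quencher oligos, was imaged in 50 mM Na-HEPES pH 8.0, 25 mM NaCl in 2.5 °C steps up to 60 °C. Signals were normalised to pre-quench Cy3 and to control variants. Melting temperature and folding enthalpy came from bootstrapped two-state fits, inverse-variance combined over four replicates. Fitted temperatures were raised by 9.35 °C to match UV melts.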

Data set [2] in a line: folding enthalpy; higher = less favourable; fluorescence melt of hairpins on a sequencing array, two-state fit. Particulars: sodium 0.088 M. An outline of the steps: as §1

As for GAAACCCGAAAGGGATTC (((.(((....))).))), the Tm in data set [1] was 49.3 °C. Further, in data set [2], the folding enthalpy is -23.6 kcal/mol.
Regarding GGTGGAGGAAACTCCGTC (..((((....))))..), the Tm in data set [1] was determined as 37.8 °C. The folding enthalpy in data set [2] is -15.4 kcal/mol.
On to GCTTTGTCGAAAGACAGC (((..(((....)))))), for which the Tm in data set [1] stood at 35.3 °C. Further, the folding enthalpy in data set [2] was -12 kcal/mol.
Taken in the same sequence, the figures for GATTAACGAAAGTTCATC (((.(((....))).))) were 33.9 °C and -24.6 kcal/mol.
On the same counts, the results for GGGCTAGGAAACTAGCTC (.(((((....))))).) are 50.9 °C and -28.9 kcal/mol.
On to GCCTCGCGAAAGCCCGGC (((..((....))..))), for which the Tm in data set [1] came out at 42.8 °C. The folding enthalpy in data set [2] was -17.8 kcal/mol.
On the same counts, the results for GATCCACCCTTGGATC ((((((....)))))) are 50.4 °C and -34.8 kcal/mol.
For GCTGAGCGAAAGCCCGGC ((.(.((....)).).)), the Tm in data set [1] is 52.2 °C. Besides, the folding enthalpy in data set [2] was -20.1 kcal/mol.
On the same counts, the results for GGTAGCACGAAAGTGACC (((..(((....)))))) are 32.2 °C and -13.9 kcal/mol.
In the case of GATCCTTGGCAGGATC ((((((....)))))), the Tm in data set [1] came to 49.4 °C. Also, in data set [2], the folding enthalpy was -35.3 kcal/mol.
Taken in the same sequence, the figures for GGACTACGAAAGTATTCC (((.(((....))).))) were 39.2 °C and -34.8 kcal/mol.
Taken in the same sequence, the figures for GATCTTCTATAAGATC ((((((....)))))) were 43.5 °C and -30.3 kcal/mol.
In the case of GAGCGCCGAAAGGCTCTC (((.(((....))).))), the Tm in data set [1] was determined as 50.7 °C. Moreover, the folding enthalpy in data set [2] was -21.4 kcal/mol.
Turning to GGATCCGAAAGGAGTTCC ((((((....)))..))), in data set [1], the Tm amounted to 32.8 °C. Moreover, the folding enthalpy in data set [2] is -14.8 kcal/mol.
For GTGTACGAAAGTAAGCAC ((((((....)))..))), in data set [1], the Tm was 33.4 °C. In addition, the folding enthalpy in data set [2] is -21.3 kcal/mol.
For the sequence GTTTGCTCGAAAGAGAAC (((..(((....)))))), in data set [1], the Tm came to 27 °C. Also, in data set [2], the folding enthalpy is -14.7 kcal/mol.
On the same counts, the results for GTAGACGAAAGTCCGTAC ((((((....)))..))) are 21 °C and -8.44 kcal/mol.
For GAAAGGCCGAAAGGCTTC (((..(((....)))))), the Tm in data set [1] was determined as 28.5 °C. Moreover, in data set [2], the folding enthalpy was -8.26 kcal/mol.
Taken in the same sequence, the figures for GCTTCCGAAAGGACCAGC ((((((....)))..))) were 31.2 °C and -14.2 kcal/mol.
Turning to GCTATACGAAAGTACAGC (((.(((....))).))), the Tm in data set [1] was 41.8 °C. The folding enthalpy in data set [2] is -30.2 kcal/mol.
On to GATCTTCTTTAAGATC ((((((....)))))), for which the Tm in data set [1] came to 43.3 °C. The folding enthalpy in data set [2] was -38 kcal/mol.
On the same counts, the results for GGAGCGGGAAACCGTTCC (((.(((....))).))) are 54.9 °C and -38.4 kcal/mol.
Taken in the same sequence, the figures for GATTCCGAAAGGACATC ((((((....))).))) were 39.2 °C and -21.4 kcal/mol.
In the case of GCCTTCGAAAGAATCGGC ((((((....)))..))), in data set [1], the Tm came out at 34.8 °C. For the same sequence, in data set [2], the folding enthalpy is -23.4 kcal/mol.
Take GAGATACGAAAGTACTC (((.(((....)))))): in data set [1], the Tm amounted to 36.7 °C. For the same sequence, the folding enthalpy in data set [2] is -19.9 kcal/mol.
For the sequence GCCCGCGGAAACACGGGC (((((.(....).))))), the Tm in data set [1] came out at 62.9 °C. The folding enthalpy in data set [2] was -47.9 kcal/mol.
On the same counts, the results for GAGAAAACGAAAGTTCTC (((..(((....)))))) are 30.8 °C and -19.4 kcal/mol.
On the same counts, the results for GTTGGTGGAAACACTGAC ((..(((....)))..)) are 34.8 °C and -15.9 kcal/mol.
Taken in the same sequence, the figures for GGCCGCCCGAAAGGGGCC (((..(((....)))))) were 62 °C and -15 kcal/mol.
As for GCGCAGCGAAAGCGGTGC ((.(.((....)).).)), in data set [1], the Tm was 61.5 °C. Moreover, the folding enthalpy in data set [2] was -16.5 kcal/mol.
In the case of GGATCAGCGAAAGCTTCC (((..(((....)))))), the Tm in data set [1] was found to be 30.7 °C. In data set [2], the folding enthalpy is -12.7 kcal/mol.
Turning to GAAAAAGCGAAAGCTTTC (((..(((....)))))), the Tm in data set [1] stood at 33.2 °C. Besides, the folding enthalpy in data set [2] was -12.1 kcal/mol.
On the same counts, the results for GATCTCCCACGAGATC ((((((....)))))) are 50.5 °C and -40.3 kcal/mol.
In the case of GCAAGTCCGAAAGGATGC (((..(((....)))))), in data set [1], the Tm is 37.7 °C. Also, the folding enthalpy in data set [2] was -16.1 kcal/mol.
GTCGCAGGAAACCACGAC ((((..(....)..)))): the Tm in data set [1] is 35.4 °C. Also, the folding enthalpy in data set [2] is -28 kcal/mol.
On the same counts, the results for GTGGGCGAAAGCCCGCAC ((((((....)))..))) are 58.6 °C and -10.2 kcal/mol.
Taken in the same sequence, the figures for GCGAACGAAAGTTCCCGC ((((((....)))..))) were 36.7 °C and -16.3 kcal/mol.
